EBNA-1 inh: blocks EBNA-1 binding to DNA | EBNA-1 DNA binding, fluorescence polarization | AID 1950 | 300,000 compounds, 0.34% hits | inhibition, % at 14.8 µM; in the data active = inhibition above about 28%
Apaf-1 inh: inhibitors of human Apaf-1 apoptosome; O14727; reconstituted apoptosome caspase-3 activity, DEVD-Rh110 fluorescence; inhibition, % at 20 µM; 330,000 compounds, 0.71% hits; AID 489030; active = inhibition of at least 40% at 20 µM
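Material: biochemical Apaf-1 apoptosome reconstitution. Medium: Hepes buffer, pH 7.5. Also added: cytochrome c activation, bis-DEVD rhodamine 110 substrate. Timing: 30 min compound preincubation, 50 min activation, room temperature. Measured by: rhodamine 110 fluorescence at Ex 480/Em 540 nm.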
PfG6PD inh: PfG6PD (Plasmodium falciparum) enzyme inhibition; PfGluPho enzyme, NADPH resazurin-diaphorase fluorescence; AID 504690; 350,000 compounds, 0.78% hits; inhibition, % at 20 µM;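 active = inhibition reaching at least a set limit at 20 µM in the primary screen, cut at about 59% in these data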
PfM18AAP inh-1: blocks P. falciparum M18 aspartyl aminopeptidase. recombinant PfM18AAP, H-Glu-NHMec fluorogenic cleavage. inhibition, % at 7.35 µM. 290,000 compounds, 1.2% hits;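 active = inhibition above the campaign mean inhibition over all tested compounds plus 3 SD, cut at about 28% in these data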
ZTA DNA inh: counter-screen for EBNA-1 inhibitors: inhibitors of Epstein-Barr virus ZTA; P03206; ZTA-DNA binding, fluorescence polarization; inhibition, % at 11 µM; 320,000 compounds, 0.15% hits; in the data active = inhibition above about 33%
Target sequence (P03206 whole entry, looked up): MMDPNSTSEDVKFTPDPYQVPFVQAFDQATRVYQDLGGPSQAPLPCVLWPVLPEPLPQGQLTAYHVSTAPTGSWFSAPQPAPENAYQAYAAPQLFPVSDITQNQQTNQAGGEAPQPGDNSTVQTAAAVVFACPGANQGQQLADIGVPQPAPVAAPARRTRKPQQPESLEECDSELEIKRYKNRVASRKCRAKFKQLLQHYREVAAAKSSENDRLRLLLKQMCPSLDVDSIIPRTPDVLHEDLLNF
UBC13 polyUb: blocks human UBC13 polyubiquitin chain formation | TR-FRET | 330,000 compounds, 0.47% hits | AID 485273 | inhibition, % at 20 µM; in the data active = inhibition above about 45%, passing the limit was not always enough
Target sequence (P61088 whole entry, looked up): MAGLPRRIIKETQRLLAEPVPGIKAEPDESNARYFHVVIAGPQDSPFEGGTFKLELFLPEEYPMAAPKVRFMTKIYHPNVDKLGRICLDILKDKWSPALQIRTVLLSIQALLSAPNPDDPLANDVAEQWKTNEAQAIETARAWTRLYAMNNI
PfM18AAP inh-2: PfM18AAP inhibition, confirmation; shares compounds with PfM18AAP inh-1; recombinant PfM18AAP, H-Glu-NHMec fluorogenic cleavage; inhibition, % at 7.35 µM; 2,400 compounds, 28% hits; AID 2170;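 active = mean inhibition over replicate wells above the hit cutoff set for the earlier primary screen, cut at about 29% in these data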
CTSL1 confirm: Cathepsin L (human) inhibition, confirmation. inhibition, % at 5.96 µM. purified cathepsin L1, Z-Leu-Arg-MCA fluorescence. shares compounds with PfM18AAP inh-1. AID 2178. 2,400 tested, under 10 active;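 active = average inhibition across replicates above the hit cutoff set in the earlier primary screen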
PfGluPho conf: confirmation of Plasmodium falciparum G6PD inhibitors. shares compounds with PfG6PD inh. recombinant PfGluPho, NADPH-diaphorase-resazurin fluorescence. inhibition, % at 20 µM. 2,400 compounds, 34% hits. AID 504753;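 active = inhibition of at least 50% at 20 µM in any single replicate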
Diaphorase 10uM: counter-screen for P. falciparum G6PD inhibitors: diaphorase inhibitors, oxidizers; inhibition, % at 20 µM; AID 504862; diaphorase-coupled resazurin reduction, fluorescence, NADPH 10 uM; 820 compounds, 39% hits; shares compounds with PfG6PD inh;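 active = average inhibition reaching 50% or more with the compound at 20 µM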;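 note: resorufin red fluorescence formed as diaphorase reduces resazurin using NADPH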
Diaphorase 30uM: diaphorase inhibition or oxidation at 30 uM NADPH; shares compounds with PfG6PD inh; Diaphorase/resazurin coupled assay, resorufin fluorescence; inhibition, % at 20 µM; 820 compounds, 29% hits;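 active = inhibition averaging 50% or more, tested at 20 µM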
Large screens that a line does not name were inactive (follow-up assays come after a bar, where shown). The list is not random: actives were taken first. Their share in the collection is about 2.9%.

Cc1ncc(CN2CCC(CO)(Cc3ccccc3)CC2)s1	none
O=C(CCC(=O)OCC(=O)c1ccc([N+](=O)[O-])cc1)Nc1ccccc1Cl	PfG6PD inh 68, PfM18AAP inh-1 40 | PfM18AAP inh-2 inactive | CTSL1 confirm inactive | PfGluPho conf 54 | Diaphorase 10uM inactive | Diaphorase 30uM inactive
COC(=O)c1c(NC(=O)c2ccoc2C)sc2c1CCC2	none
Oc1ccc(NCc2ccc(OCc3ccccc3)cc2)cc1	PfG6PD inh 66, PfM18AAP inh-1 46 (no result: EBNA-1 inh, Apaf-1 inh, ZTA DNA inh, UBC13 polyUb) | PfM18AAP inh-2 inactive | CTSL1 confirm inactive | PfGluPho conf inactive
Cc1nn(C)c(Sc2ccccc2N)c1[N+](=O)[O-]	PfG6PD inh 64.2, PfM18AAP inh-1 39.2 | PfM18AAP inh-2 inactive | CTSL1 confirm inactive | PfGluPho conf inactive
CCN(C(=O)CN1CCN(c2ccc(O)cc2)CC1)c1c(N)n(Cc2ccccc2)c(=O)[nH]c1=O	PfG6PD inh 73, PfM18AAP inh-1 35 | PfM18AAP inh-2 inactive | CTSL1 confirm inactive | PfGluPho conf inactive
CN(C(=O)c1cccc(NC(=O)Cc2cccc(NC(=O)C3CCN(C(=O)CCc4ccccc4)CC3)c2)c1)C1CC1	none (no result: EBNA-1 inh, Apaf-1 inh, PfM18AAP inh-1, ZTA DNA inh, UBC13 polyUb)
CCOC(=O)C1=C(C)c2ccccc2OC1(CC)C(=O)OCC (stereo unspecified)	none (no result: EBNA-1 inh, PfM18AAP inh-1, ZTA DNA inh, UBC13 polyUb)
CCn1c(=O)n(CC)c2cc(N3CCCC3)c(NC(=O)c3ccc(F)cc3)cc21	PfG6PD inh 78, PfM18AAP inh-1 35 | PfM18AAP inh-2 inactive | CTSL1 confirm inactive | PfGluPho conf inactive
C=CCN(C(=O)Nc1ccc(OC)cc1)c1nnc(-c2ccncc2)s1	none
CC(=O)N(c1ccc2oc(=O)sc2c1)S(=O)(=O)c1cccc2cccnc12	none
Cc1ccc(S(=O)(=O)N(C)C[C@@H]2Oc3ncc(C#CCC(C)C)cc3C(=O)N([C@H](C)CO)C[C@H]2C)cc1	none (no result: EBNA-1 inh, Apaf-1 inh, PfM18AAP inh-1, ZTA DNA inh, UBC13 polyUb)
COc1ccc(CC(=O)Nc2ccc(S(=O)(=O)N3CCOCC3)cc2)cc1	none (no result: EBNA-1 inh, PfM18AAP inh-1)
O=C(O)c1ccccc1NS(=O)(=O)c1cccc(-n2sc3ccccc3c2=O)c1	PfG6PD inh 109.5, PfM18AAP inh-1 62.4 | PfM18AAP inh-2 49.7 | CTSL1 confirm inactive | PfGluPho conf 105.2 | Diaphorase 10uM inactive | Diaphorase 30uM inactive
COc1cc(/C=N/N2CCN(Cc3ccc(C)cc3)CC2)cc(OC)c1O	PfG6PD inh 78.6, PfM18AAP inh-1 46.8 | PfM18AAP inh-2 inactive | CTSL1 confirm inactive | PfGluPho conf inactive
Cn1c(=O)[nH]c(=O)c2c1nc(SCCN1CCCCC1)n2CCCc1ccccc1	PfG6PD inh 76.8, PfM18AAP inh-1 54.6 | PfM18AAP inh-2 inactive | CTSL1 confirm inactive | PfGluPho conf 62.7 | Diaphorase 10uM inactive | Diaphorase 30uM inactive
O=S(=O)(Nc1ccc(Cl)cc1)c1ccc(N2CCOCC2)c(NC(=S)NCCN2CCOCC2)c1	PfG6PD inh 69, PfM18AAP inh-1 45 | PfM18AAP inh-2 inactive | CTSL1 confirm inactive | PfGluPho conf 63 | Diaphorase 10uM inactive | Diaphorase 30uM inactive
COc1ccc(CCN2CC(C(=O)NCCc3ccccc3C(F)(F)F)CCC2=O)cc1 (stereo unspecified)	none
CN1CCN(C(=O)c2sc(=S)n(-c3ccccc3)c2N)CC1	PfG6PD inh 82, PfM18AAP inh-1 49 | PfM18AAP inh-2 inactive | CTSL1 confirm inactive | PfGluPho conf 83 | Diaphorase 10uM inactive | Diaphorase 30uM inactive
